Assay results published in ChEMBL document CHEMBL5033992, “Discovery and Synthesis of a Pyrimidine-Based Aurora Kinase Inhibitor to Reduce Levels of MYC Oncoproteins” (J Med Chem, 2021).
Activity calls are given as the source filed them. The rule behind the calls is not given here.

Experiments:
[1] = biological target: Aurora kinase B (Homo sapiens) (UniProt Q96GD4); assay: Inhibition of Aurora B phosphorylation in human NCI-H82 cells assessed as reduction in phosphorylation at Thr 232 residue at 50 to 1000 nM after 24 hrs by Western blot analysis; format: cell-based; conditions: dose 50-1000 nM
Outline: (§1)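 Cells treated with compound at various concentrations for 24 h, then washed in PBS, lysed in Laemmli buffer and boiled 10 min. Lysates run on SDS-PAGE, transferred to PVDF and probed with antibodies, then AP- or HRP-conjugated secondaries with chemiluminescent detection. Loading control β-actin. NCI-H82 grown in RPMI1640 and SK-N-BE(2) in MEM, each with 10% FBS. Relative levels quantified from triplicate experiments.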

NCI-H82 [2] = assay: Inhibition of Histone H3 phosphorylation in human NCI-H82 cells assessed as reduction in phosphorylation at Ser 10 residue at 50 to 1000 nM after 24 hrs by Western blot analysis; format: cell-based; conditions: dose 50-1000 nM; outline: as §1
[3] = biological target: Aurora kinase B (Homo sapiens) (UniProt Q96GD4); assay: Inhibition of Aurora B phosphorylation in human SKNBE2 cells assessed as reduction in phosphorylation at Thr 232 residue at 50 to 1000 nM after 24 hrs by Western blot analysis; format: cell-based; conditions: dose 50-1000 nM; outline: as §1
SKNBE2 = assay: Inhibition of Histone H3 phosphorylation in human SKNBE2cells assessed as reduction in phosphorylation at Ser 10 residue at 50 to 1000 nM after 24 hrs by Western blot analysis; conditions: dose 50-1000 nM; outline: as §1
NCI-H82 [4] = assay: Down regulation of Cyclin B1 expression in human NCI-H82 cells at 50 to 1000 nM after 24 hrs by Western blot analysis; format: functional, cell-based; conditions: dose 50-1000 nM; outline: as §1
SK-N-BE(2) [5] = assay: Down regulation of Cyclin B1 expression in human SKNBE2 cells at 50 to 1000 nM after 24 hrs by Western blot analysis; format: functional, cell-based; conditions: dose 50-1000 nM; outline: as §1
NCI-H526 = assay: Growth inhibition of human NCI-H526 cells assessed as reduction in cell viability after 72 hrs by PrestoBlue Cell Viability assay; format: functional, cell-based; conditions: NCI-H526, 72 h
Outline: (§2)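 Cells seeded at 5000–10,000 per well; after 24 h, treated with an eight-point titration from 0 to 10 μM in triplicate. After 72 h exposure, viability read by PrestoBlue fluorescence, and IC50 computed from the titration. SCLC lines grown in RPMI1640 and SK-N-BE(2) in MEM, each with 10% FBS.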

NCI-H209 = assay: Growth inhibition of human NCI-H209 cells assessed as reduction in cell viability after 72 hrs by PrestoBlue Cell Viability assay; format: functional, cell-based; conditions: NCI-H209, 72 h; outline: as §2
[6] = Growth inhibition of human NCI-H841 cells assessed as reduction in cell viability after 72 hrs by PrestoBlue Cell Viability assay; format: functional, cell-based; conditions: NCI-H841, 72 h; outline: as §2
NCI-H82 [7] = assay: Down regulation of cMYC protein expression level in human NCI-H82 cells at 1 uM incubated for 2 to 4 hrs in presence of MG132 by Western blot analysis; format: functional, cell-based; conditions: time 2-4 hrs
NCI-H82 [8] = assay: Induction of cell cycle arrest in human NCI-H82 cells at 1 uM after 24 hrs by Propidium iodide staining based flow cytometric analysis; format: functional
[9] = Half life in ICR mouse at 2 mg/kg, iv measured up to 24 hrs by LC-MS/MS analysis; format: ADME, organism-based; conditions: in vivo
[10] = Clearance in ICR mouse at 2 mg/kg, iv measured up to 24 hrs by LC-MS/MS analysis; format: ADME, organism-based; conditions: in vivo
[11] = Volume of distribution at steady state in ICR mouse at 2 mg/kg, iv measured up to 24 hrs by LC-MS/MS analysis; format: ADME, organism-based; conditions: in vivo, read-out: Vdss
[12] = AUC (0 to inf) in ICR mouse at 2 mg/kg, iv measured up to 24 hrs by LC-MS/MS analysis; format: ADME, organism-based; set-up: route intravenous, dose 2 mg/kg, time <=24; conditions: ICR, in vivo
[13] = Half life in ICR mouse at 10 mg/kg, po measured up to 24 hrs by LC-MS/MS analysis; format: ADME, organism-based; conditions: in vivo
[14] = Cmax in ICR mouse at 10 mg/kg, po measured up to 24 hrs by LC-MS/MS analysis; format: ADME, organism-based; set-up: route oral, dose 10 mg/kg, time <=24; conditions: in vivo
[15] = Tmax in ICR mouse at 10 mg/kg, po measured up to 24 hrs by LC-MS/MS analysis; format: ADME, organism-based; conditions: in vivo
[16] = AUC (0 to inf) in ICR mouse at 10 mg/kg, po measured up to 24 hrs by LC-MS/MS analysis; format: ADME, organism-based; set-up: route oral, dose 10 mg/kg, time <=24; conditions: in vivo
[17] = Oral bioavailability in ICR mouse at 10 mg/kg measured up to 24 hrs by LC-MS/MS analysis; format: ADME, organism-based; conditions: in vivo
[18] = Toxicity in athymic nu/nu nude mouse xenografted with NCI-H446 cells assessed as reduction in body weight at 50 mg/kg, iv administered at 5 on-2-off for 2 to 4 weeks relative to control; format: organism-based; set-up: scale not given: the % may be the effect or the level left; conditions: in vivo, time 2-4 weeks
Outline: (§3)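 Male athymic nu/nu mice, 6 weeks old, inoculated subcutaneously with 1 × 10⁶ NCI-H446 cells in saline with 50% Matrigel. Dosing IV or oral, vehicle 5% dimethylacetamide/95% PEG400, on a 5-on-2-off schedule for 2–4 weeks once tumors reached ≥200 mm³. Caliper volume = length × width²/2; tumors and body weight measured at least twice weekly. ANOVA with Student–Newman–Keuls, P < 0.05.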

[19] = biological target: T1, Aurora kinase A (Homo sapiens) (UniProt O14965); conditions: NCI-H82, dose 50-1000 nM, time 24.0 hrs
T1 sequence (whole entry): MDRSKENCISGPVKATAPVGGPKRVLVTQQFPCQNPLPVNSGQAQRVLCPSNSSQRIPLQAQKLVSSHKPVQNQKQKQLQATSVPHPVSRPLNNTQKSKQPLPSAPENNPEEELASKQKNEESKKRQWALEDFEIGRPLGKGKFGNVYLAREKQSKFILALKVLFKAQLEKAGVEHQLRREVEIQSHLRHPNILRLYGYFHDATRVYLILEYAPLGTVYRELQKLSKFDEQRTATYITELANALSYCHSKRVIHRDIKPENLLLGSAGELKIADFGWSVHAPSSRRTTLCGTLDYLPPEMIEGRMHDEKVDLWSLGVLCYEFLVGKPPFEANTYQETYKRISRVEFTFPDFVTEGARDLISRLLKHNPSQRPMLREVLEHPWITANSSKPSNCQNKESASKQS

[20] = biological target: T1, Aurora kinase A (Homo sapiens); conditions: SKNBE2, dose 50-1000 nM, time 24.0 hrs
SK-N-BE(2) [21] = assay: Growth inhibition of human SKNBE2 cells assessed as reduction in cell viability after 24 hrs by PrestoBlue Cell Viability assay; conditions: SKNBE2, 24 h
NCI-H446 [22] = assay: Anti-tumor activity against human NCI-H446 cells xenografted in athymic nu/nu nude mouse assessed as reduction in tumor volume at 50 to 100 mg/kg, po administered at 5 on-2-off for 2 to 4 weeks; format: functional, organism-based; conditions: dose 50-100 mg/kg, time 2-4 weeks; outline: as §3
[23] = Toxicity in athymic nu/nu nude mouse xenografted with NCI-H446 cells assessed as reduction in body weight at 50 to 100 mg/kg, po administered at 5 on-2-off for 2 to 4 weeks relative to control; format: organism-based; set-up: scale not given: the % may be the effect or the level left; conditions: in vivo, dose lower 50 mg/kg, time lower 2 weeks, dose upper 100 mg/kg, time upper 4 weeks; outline: as §3
NCI-H446 [24] = assay: Induction of apoptosis in human NCI-H446 cells xenografted in athymic nu/nu nude mouse assessed as increase in cleaved PARP1 protein expression level at 100 mg/kg, po measured up to 24 hrs by Western blot analysis; conditions: time hrs <=24
[25] = Inhibition of Histone H3 phosphorylation in human NCI-H446 cells xenografted in assessed as reduction in phosphorylation at Ser 10 residue at 100 mg/kg, po measured upto 8 hrs by western blot analysis relative to control
NCI-H446 [26] = assay: Anti-tumor activity against human NCI-H446 cells xenografted in athymic nu/nu nude mouse assessed as reduction in tumor volume at 50 mg/kg, po administered at 5 on-2-off for 3 weeks and further dosed 100 mg/kg, po for 4 th week relative to control; format: functional, organism-based; conditions: time 4.0 weeks; outline: as §3
[27] = Toxicity in athymic nu/nu nude mouse xenografted with NCI-H446 cells assessed as reduction in body weight 50 mg/kg, po administered at 5 on-2-off for 3 weeks and further dosed 100 mg/kg, po for 4 th week relative to control; format: organism-based; set-up: scale not given: the % may be the effect or the level left; conditions: in vivo, 672 h, at 50 to 100 mg/kg, dose 50-100 mg/kg, time 4 weeks; outline: as §3
NCI-H446 [28] = assay: Effect on cMYC protein expression level in human NCI-H446 cells xenografted in athymic nu/nu nude mouse at 100 mg/kg, po measured upto 24 hrs by western blot analysis relative to control; conditions: time hrs <=24
NCI-H446 [29] = assay: Induction of apoptosis in human NCI-H446 cells xenografted in athymic nu/nu nude mouse assessed as increase in cleaved CASP3 protein expression level at 100 mg/kg, po measured up to 24 hrs by IHC analysis; conditions: time hrs <=24

Aurora kinase B (Homo sapiens), sequence (Q96GD4 whole entry): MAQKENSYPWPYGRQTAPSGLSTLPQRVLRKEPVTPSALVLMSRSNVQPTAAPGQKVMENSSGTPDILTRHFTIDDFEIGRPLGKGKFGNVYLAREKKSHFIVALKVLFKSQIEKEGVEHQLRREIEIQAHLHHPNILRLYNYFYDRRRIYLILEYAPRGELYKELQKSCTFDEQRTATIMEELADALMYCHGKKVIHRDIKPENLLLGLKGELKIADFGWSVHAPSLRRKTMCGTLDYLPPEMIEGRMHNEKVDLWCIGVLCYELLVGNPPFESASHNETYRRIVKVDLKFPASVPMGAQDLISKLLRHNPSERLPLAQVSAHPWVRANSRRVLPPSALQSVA

| inhibition [1] | inhibition [3] | half-life [9] [h] | clearance [10] [mL/min/kg] | Vd [11] [L/kg] | AUC(0-inf) [12] [ng·h/mL] | half-life [13] [h] | Cmax [14] [ng/mL] | Tmax [15] [h] | AUC(0-inf) [16] [ng·h/mL] | bioavailability [17] [%] | SMILES | inhibition (NCI-H82 [2]) | inhibition (SKNBE2) | Activity (NCI-H82 [4]) | Activity (SK-N-BE(2) [5]) | Activity (NCI-H446 [22]) | Activity [23] [%] | Activity (NCI-H446 [24]) | inhibition in vivo at 100 mg/kg [25] [%] | further results |
| --- | --- | --- | --- | --- | --- | --- | --- | --- | --- | --- | --- | --- | --- | --- | --- | --- | --- | --- | --- | --- |
| Dose-Dependent Effect | Dose-Dependent Effect | 4 | 53.7 | 11.3 | 703 | 1.6 | 395 | 1 | 533 | 16.8 | CCN1CCN(c2cc(Nc3cc(C)[nH]n3)nc(N[C@H]3CCN(C(=O)c4ccc(Cl)cc4F)C3)n2)CC1 | Active | Active | Active | Active |  |  |  |  | IC50 (NCI-H526): < 100 nM; IC50 (NCI-H209): 20.7 nM; IC50 [6]: 2090 nM; Activity (NCI-H82 [7]): inactive; Activity (NCI-H82 [8]): Active; Activity [18]: < 5%; inhibition [19]: Dose-Dependent Effect; inhibition [20]: Dose-Dependent Effect; IC50 (SK-N-BE(2) [21]): 1 nM |
|  |  | 5.8 | 20 | 2.8 | 1480 | 2.7 | 1090 | 0.3 | 4050 | 54.5 | CCOC(=O)n1nc(C)cc1Nc1cc(N2CCN(CC)CC2)nc(N[C@H]2CCN(C(=O)c3ccc(Cl)cc3F)C2)n1 |  |  |  |  | Dose-Dependent Effect | < 5 |  |  |  |
| Dose-Dependent Effect | Dose-Dependent Effect |  |  |  |  |  |  |  |  |  | COc1cc(Nc2ncc3c(n2)-c2ccc(Cl)cc2C(c2c(F)cccc2OC)=NC3)ccc1C(=O)O [ALISERTIB] | Active | Active | Active | Active |  |  | Active | > 90 |  |
|  |  | 4.8 | 21.3 | 3.4 | 1410 | 2.7 | 2080 | 0.3 | 4400 |  | CCC(=O)n1nc(C)cc1Nc1cc(N2CCN(CC)CC2)nc(N[C@H]2CCN(C(=O)c3ccc(Cl)cc3F)C2)n1 |  |  |  |  | Dose-Dependent Effect | < 5 | Active | > 90 | Activity (NCI-H446 [26]): Active; Activity [27]: < 5%; Activity (NCI-H446 [28]): Active; Activity (NCI-H446 [29]): Active |
